Results from different studies.
Target: Dual specificity protein kinase TTK (TTK, Homo sapiens, UniProt P33981)
One construct used (P33981 1-857): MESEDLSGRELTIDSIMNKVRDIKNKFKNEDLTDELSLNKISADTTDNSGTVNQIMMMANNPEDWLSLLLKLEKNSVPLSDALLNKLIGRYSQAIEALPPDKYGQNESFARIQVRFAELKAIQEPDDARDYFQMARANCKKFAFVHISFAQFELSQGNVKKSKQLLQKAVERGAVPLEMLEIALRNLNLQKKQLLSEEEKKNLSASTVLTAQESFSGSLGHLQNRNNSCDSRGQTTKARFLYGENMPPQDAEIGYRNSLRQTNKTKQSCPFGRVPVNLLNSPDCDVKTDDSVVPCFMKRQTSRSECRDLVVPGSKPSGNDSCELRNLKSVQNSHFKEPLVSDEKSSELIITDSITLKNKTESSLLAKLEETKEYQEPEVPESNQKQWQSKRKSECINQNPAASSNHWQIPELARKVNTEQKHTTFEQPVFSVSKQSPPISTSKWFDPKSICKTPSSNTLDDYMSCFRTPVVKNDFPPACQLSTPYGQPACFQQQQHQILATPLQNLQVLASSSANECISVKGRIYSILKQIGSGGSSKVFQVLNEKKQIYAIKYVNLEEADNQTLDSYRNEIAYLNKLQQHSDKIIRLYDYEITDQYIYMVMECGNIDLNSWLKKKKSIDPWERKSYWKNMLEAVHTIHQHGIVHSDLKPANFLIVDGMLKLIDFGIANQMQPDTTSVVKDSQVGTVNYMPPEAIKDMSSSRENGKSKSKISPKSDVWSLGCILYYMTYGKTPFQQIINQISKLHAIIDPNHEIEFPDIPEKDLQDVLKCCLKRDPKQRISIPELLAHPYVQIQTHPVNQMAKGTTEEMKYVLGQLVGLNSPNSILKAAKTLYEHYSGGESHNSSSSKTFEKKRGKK

SMILES	test	setting	endpoint	result
CCOCCn1cc(C(=O)Nc2ccc(-n3nc(-c4cccnc4)cc3C(F)(F)F)cn2)ccc1=O	cell-free assay, competition with immobilised ligand	1 µM	remaining binding	100%
COc1cc(Nc2cnc(C#N)c(O[C@H](C)CN(C)C)n2)ncc1-c1cnn(C)c1	enzyme activity, inhibitor, radiometric	1 µM	remaining activity	81%
Cc1ccc(C(=O)NCc2ccsc2)cc1C#Cc1cn(C(C)C)c2ncnc(N)c12	enzyme activity, inhibitor	1 µM	activity vs control	93%
CN(C(=O)c1ccccc1)c1cc(N(C)c2ccc3c(c2)CCc2ccc(C(=O)NCCN4CCOCC4)cc2C3=O)ccc1F	cell-free assay, competition with immobilised ligand	1 µM	remaining binding	87%
Nc1ncnc2occ(-c3ccc(NC(=O)Nc4cc(C(F)(F)F)ccc4F)cc3)c12	cell-free assay	20 µM	remaining signal	4.5%
Oc1cccc(-c2nc(N3CCOCC3)c3oc4ncccc4c3n2)c1	cell-free assay	0.5 µM	remaining signal	93.3%
CC(C)(O)[C@H]1CC[C@H](Nc2ccc3ncc(-c4cccc(C(F)(F)F)c4)n3n2)CC1	enzyme activity, inhibitor	1 µM	remaining activity	79.8%
Cn1c2c(c3ccc(Cl)c(Cl)c31)C(C#N)C1(CCNCC1)NC2=O (racemic)	thermal stability, DSF	10 µM	ΔTm	0.7 °C
O=C1Nc2ccc(Cl)cc2C1=Cc1cc(Cl)c(O)c(Cl)c1	cell-free assay	0.5 µM	remaining signal	84.4%
CCS(=O)(=O)c1cc2cc(C[C@](O)(CC(C)(C)c3ccc(F)cc3C(N)=O)C(F)(F)F)[nH]c2cn1	cell-free assay, competition with immobilised ligand	1 µM	remaining binding	99%
CC(C)(C)c1nc2c(s1)c1nc(N)ncc1c1ccc(NS(=O)(=O)c3c(F)cccc3F)c(F)c12	enzyme activity, inhibitor, radiometric	1 µM	remaining activity	90%
FC(F)c1nc2ccccc2n1-c1nc(N2CCOCC2)nc(N2CCOCC2)n1	enzyme activity, inhibitor	10 µM	remaining activity	88%
Cc1noc([C@H]2C[C@@H](c3ccc(C(F)(F)F)cc3)CN(C(=O)N3CCS(=O)(=O)C3)C2)n1	cell-free assay, competition with immobilised ligand	1 µM	remaining binding	100%
CCN1CCC2(CC1)NC(=O)c1c(c3ccc(Cl)c(Cl)c3n1C)C2C#N (racemic)	thermal stability, DSF	10 µM	ΔTm	0.6 °C
FC(F)(F)Oc1cccc(-c2cnc3ccc(-c4ccncc4)nn23)c1	enzyme activity, inhibitor, radiometric	1 µM	activity vs control	70%
NS(=O)(=O)c1cc(NC(=O)C2(c3ccccc3Cl)CC2)ccc1Oc1cccc(Cl)c1	cell-free assay, competition with immobilised ligand	1 µM	remaining binding	100%
N#CCCc1ccc2c(c1)-c1[nH]c3ccc([N+](=O)[O-])cc3c1CC(=O)N2	cell-free assay	0.5 µM	remaining signal	71.7%
Cn1c2c(c3ccc(Cl)c(Cl)c31)C(C#N)C1(CCN(C(=O)OC(C)(C)C)CC1)NC2=O (racemic)	thermal stability, DSF	10 µM	ΔTm	0 °C
O=C(N1CCS(=O)(=O)CC1)N1C[C@H](c2ccc(OC(F)(F)F)cc2)C[C@H](c2nc(C3CC3)no2)C1	cell-free assay, competition with immobilised ligand	1 µM	remaining binding	82%
COc1cc(Cl)c(C(=O)N[C@@H](CN[C@H]2CC[C@@H](N)CC2)Cc2ccc(C#N)cc2)cc1-c1ccc(CN[C@H](C)c2ccc(C)cc2)o1	enzyme activity, inhibitor	1 µM	remaining activity	95%
O=C(NC[C@@H]1[C@H]2CN(C(=O)OCc3cc(C(F)(F)F)cc(C(F)(F)F)c3)C[C@@H]12)c1ccc2[nH]nnc2c1	cell-free assay, competition with immobilised ligand	1 µM	remaining binding	91%
Nc1nc(Nc2ccc(S(N)(=O)=O)cc2)nn1C(=O)c1c(F)cccc1F	cell-free assay	0.5 µM	remaining signal	77.5%
